Consider 1 compound from ChEMBL document CHEMBL1155167, “Fluoroquinolone resistance in atypical pneumococci and oral streptococci: evidence of horizontal gene transfer of fluoroquinolone resistance determinants from Streptococcus pneumoniae” (2007).

The test system of test [1] is Streptococcus viridans. Kind of test: Antimicrobial activity against Viridans streptococcus L21 with gyrB Ser494Thr and parC Lys137Asn mutation by broth dilution method. Type of test: functional. In a few lines:
(§1)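 Ciprofloxacin and levofloxacin MICs were determined by broth dilution following CLSI (formerly NCCLS) guidance. S. pneumoniae ATCC 6303 and ATCC 49619 served as control strains. Reference strains were S. mitis ATCC 49456 and S. oralis ATCC 10557. The clinical isolates came from patients at a Hong Kong teaching hospital.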
(In general: Dilution methods test growth across graded concentrations, often in twofold steps.)

Test [2] relates to Streptococcus oralis. Kind of test: Antimicrobial activity against Streptococcus oralis HK299 with gyrA Ser114Gly, and parC Ser52Gly, Asn91Asp mutation by broth dilution method. It counts as functional. In a few lines:
as §1

Test [3] has as its system Streptococcus pneumoniae. Kind of test: Antimicrobial activity against Streptococcus pneumoniae L5 with parE Ile460Val mutation by broth dilution method.
The subject of test [4] is Streptococcus oralis. Kind of test: Antimicrobial activity against Streptococcus oralis HK587 with gyrA Ser114Gly, and parC Ser52Gly, Asn91Asp mutation by broth dilution method. It counts as functional. In outline: as §1
Test [5] has as its system Streptococcus oralis. Kind of test: Antimicrobial activity against Streptococcus oralis HK553 with gyrA Ser114Gly, and parC Ser52Gly, Asn91Asp mutation by broth dilution method. It counts as functional. In a few lines: as §1
In test [6] the test system is Streptococcus pneumoniae. In words: Antimicrobial activity against Streptococcus pneumoniae L13 with parC Asp83Tyr and parE Ile460Val mutation by broth dilution method.
Test [7] relates to Streptococcus pneumoniae. In words: Antimicrobial activity against atypical Streptococcus pneumoniae L10 with gyrA Ser81Phe and parC Lys197Asn mutation by broth dilution method.
The test system of test [8] is Streptococcus pneumoniae. In words: Antimicrobial activity against Streptococcus pneumoniae L24 with gyrA Ser81Phe, gyrB Ser494Thr, parC Asp83Asn, Lys137Asn and parE Ile460Val mutation by broth dilution method.
For test [9], the system named is Streptococcus mitis. In words: Antimicrobial activity against Streptococcus mitis HK677 with gyrA Ser81Leu, Ser114Gly, gyrB Ser494Thr, parC Ser52Gly, Asp83Tyr, Asn91Asp and parE Arg447Ser mutation by broth dilution method. Type of test: functional. In a few lines: as §1
The subject of test [10] is Streptococcus oralis. In words: Antimicrobial activity against Streptococcus oralis HK816 with gyrA Ser81Leu, Ser114Gly and parC Ser52Gly, Ser79Tyr, Asn91Asp mutation by broth dilution method. It counts as functional. In a few lines: as §1
Test [11] deals with Streptococcus mitis. Kind of test: Antimicrobial activity against Streptococcus mitis HK141 with gyrA Ser114Gly, and parC Ser52Gly, Asn91Asp mutation by broth dilution method. Type of test: functional. In outline: as §1
Test [12] relates to Streptococcus viridans. In words: Antimicrobial activity against Viridans streptococcus L18 with gyrA Ser114Gly, Asp142Asn, gyrB Ser494Thr and parE Ile460Val mutation by broth dilution method. Type of test: functional. In a few lines: as §1
Test [13] deals with Streptococcus mitis. Kind of test: Antimicrobial activity against Streptococcus mitis HK137453 with gyrA Ser114Gly, and parC Ser52Gly, Asn91Asp mutation by broth dilution method. Type of test: functional. In outline:
as §1

For test [14], the system named is Streptococcus oralis. Kind of test: Antimicrobial activity against Streptococcus oralis HK619 with gyrA Ser114Gly, and parC Ser52Gly, Asn91Asp mutation by broth dilution method. It counts as functional. In outline:
as §1

Test [15] concerns Streptococcus pneumoniae. Kind of test: Antimicrobial activity against atypical Streptococcus pneumoniae L9 with gyrA Ser114Gly, gyrB Ser494Thr and parC Lys137Asn mutation by broth dilution method.
Test [16] deals with Streptococcus pneumoniae. Kind of test: Antimicrobial activity against atypical Streptococcus pneumoniae L27 with parC Ser52Gly, Asn91Asp, Glu135Asp mutation by broth dilution method.
Test [17] has as its system Streptococcus oralis. Kind of test: Antimicrobial activity against Streptococcus oralis HK386 with gyrA Ser114Gly, and parC Ser52Gly, Asn91Asp mutation by broth dilution method. Type of test: functional. In outline:
as §1

Test [18] relates to Streptococcus viridans. In words: Antimicrobial activity against Viridans streptococcus L2 with gyrA Ser114Gly, gyrB Ser494Thr and parC Ser52Gly, Asn91Asp mutation by broth dilution method. Type of test: functional. In a few lines: as §1
Test [19] relates to Streptococcus oralis. Kind of test: Antimicrobial activity against Streptococcus oralis HK51with gyrA Ser114Gly, and parC Ser52Gly, Asn91Asp mutation by broth dilution method. Type of test: functional. In a few lines:
as §1

For test [20], the system named is Streptococcus mitis. Kind of test: Antimicrobial activity against Streptococcus mitis HK188 with gyrA Ser114Gly, and parC Ser52Gly, Asn91Asp, Glu135Asp mutation by broth dilution method. It counts as functional. In outline:
as §1

Test [21] relates to Streptococcus oralis. Kind of test: Antimicrobial activity against Streptococcus oralis HK271 with gyrA Ser114Gly, and parC Ser52Gly, Asn91Asp mutation by broth dilution method. Type of test: functional. In a few lines:
as §1

Test [22] concerns Streptococcus mitis. In words: Antimicrobial activity against Streptococcus mitis HK680 with gyrA Ser114Gly, and parC Ser52Gly, Asn91Asp mutation by broth dilution method. Type of test: functional. In outline:
as §1

Values after ≈ are worked out from the molar mass of the structure shown.

One may read the MIC as the lowest concentration found to suppress growth. A high value points to a need for much substance. As to `O=C(O)c1cn(C2CC2)c2cc(N3CCNCC3)c(F)cc2c1=O` [CIPROFLOXACIN], the MIC stood at 16 µg/mL (≈ 48.3 µM) in test [1]; 4 µg/mL (≈ 12.1 µM) in [2]; 4 µg/mL (≈ 12.1 µM) in test [3]; 4 µg/mL (≈ 12.1 µM) in test [4]; 2 µg/mL (≈ 6.04 µM) in test [5]; 4 µg/mL (≈ 12.1 µM) in [6]. The MIC in test [7] was 4 µg/mL (≈ 12.1 µM); in test [8], at least 16 µg/mL; in test [9], 128 µg/mL (≈ 386 µM); in test [10] it was 32 µg/mL (≈ 96.6 µM); in test [11], 1 µg/mL (≈ 3.02 µM); in test [12], 4 µg/mL (≈ 12.1 µM). The minimum inhibitory concentration (MIC) in test [13] is 2 µg/mL (≈ 6.04 µM); in [14], 4 µg/mL (≈ 12.1 µM); in test [15], 4 µg/mL (≈ 12.1 µM); in test [16] it was 4 µg/mL (≈ 12.1 µM); in test [17], 4 µg/mL (≈ 12.1 µM); in test [18], 4 µg/mL (≈ 12.1 µM). Also, the minimal inhibitory concentration (MIC) was determined as 4 µg/mL (≈ 12.1 µM) in test [19], 1 µg/mL (≈ 3.02 µM) in test [20], 4 µg/mL (≈ 12.1 µM) in test [21] and 2 µg/mL (≈ 6.04 µM) in test [22].
